Assay results gathered from unrelated publications.
Each line is one published result; the experiments were not run side by side.
Cell line: A549
Observed: cell growth or viability

Structure (SMILES)	technique	time	IC50 [µM]
CC(C)C[C@H](NC(=O)[C@@H]1CCCN1C(=O)[C@H](Cc1ccc(O)cc1)NC(=O)[C@H](CCCCN)NC(=O)[C@H](CCCCN)NC(=O)[C@H](CS)NC(=O)[C@H](CC(C)C)NC(=O)[C@H](CCCCN)NC(=O)[C@H](CCCCN)NC(=O)[C@H](Cc1ccccc1)NC(=O)[C@H](CC(C)C)NC(=O)[C@H](CCCCN)NC(=O)[C@@H](N)CCCNC(=N)N)C(N)=O	MTT	24 h	258
N.N.O=C([O-])C1(C(=O)[O-])CCC1.[Pt+2]	MTT	48 h	197
CC(C)[C@@H]1NC(=O)[C@@H](CCCNC(=N)N)NC(=O)[C@H]([C@@H](C)O)NC(=O)[C@@H](CCN)NC(=O)[C@H](Cc2ccccc2)NC(=O)[C@@H](Cc2ccccc2)NC1=O	ATP luminescence	–	> 100
N.N.[Cl][Pt][Cl]	MTT	48 h	46.4
COC(=O)c1cc(C(C)=NNc2nc(-c3ccc(S(=O)(=O)F)cc3)cs2)ccc1O	MTT	96 h	65
C[C@H](NC(=O)[C@H](Cc1c[nH]cn1)NC(=O)[C@H](Cc1c[nH]c2ccccc12)NC(=O)[C@H](CCCCN)NC(=O)[C@H](Cc1c[nH]c2ccccc12)NC(=O)[C@H](Cc1c[nH]c2ccccc12)NC(=O)[C@H](CCCNC(=N)N)NC(=O)[C@H](Cc1c[nH]c2ccccc12)NC(=O)[C@H](Cc1c[nH]cn1)NC(=O)[C@@H](N)CCCNC(=N)N)C(=O)N[C@@H](CCCNC(=N)N)C(=O)N[C@@H](Cc1c[nH]c2ccccc12)C(=O)N[C@@H](Cc1c[nH]c2ccccc12)C(N)=O	MTT	24 h	49
CC[C@@]1(O)C(=O)OCc2c1cc1n(c2=O)Cc2cc3ccccc3nc2-1	SRB	48 h	0.06
N.N.[Cl][Pt][Cl]	MTT	72 h	50.8
CC1=CC(=O)c2c(O)cccc2C1=O	MTT	–	13.6
CC(C)[C@@H]1NC(=O)[C@@H](CCCNC(=N)N)NC(=O)[C@H]([C@@H](C)O)NC(=O)[C@@H](CCCNC(=N)N)NC(=O)[C@H](Cc2ccccc2)NC(=O)[C@@H](Cc2ccccc2)NC1=O	ATP luminescence	–	61.7
c1ccc([Se][Au]=[c]2n(C3CCCCC3)ccn2C2CCCCC2)cc1	crystal violet	–	0.9
CC(C)C[C@H](NC(=O)[C@H](CC(C)C)NC(=O)[C@H](CCCCN)NC(=O)[C@H](CCCCN)NC(=O)[C@H](Cc1ccccc1)NC(=O)[C@H](CC(C)C)NC(=O)[C@H](CCCCN)NC(=O)[C@H](CCCCN)NC(=O)[C@H](CC(C)C)NC(=O)[C@H](CC(C)C)NC(=O)[C@H](CCCCN)NC(=O)[C@@H](N)CCCNC(=N)N)C(=O)N[C@@H](CCCCN)C(N)=O	MTT	24 h	20
CC(C)C[C@H](NC(=O)[C@H](CO)NC(=O)[C@H](CO)NC(=O)CNC(=O)[C@@H]1CCCN1C(=O)[C@H](Cc1ccc(O)cc1)NC(=O)[C@H](CC(C)C)NC(=O)[C@H](CO)NC(=O)[C@H](CS)NC(=O)[C@H](CC(C)C)NC(=O)[C@@H](N)CC(C)C)C(=O)O	MTT	72 h	> 100
CC[C@H](C)[C@H](NC(=O)[C@H](CC(C)C)NC(=O)[C@H](CCCCN)NC(=O)[C@H](CCCCN)NC(=O)[C@H](CC(C)C)NC(=O)[C@H](CCCNC(=N)N)NC(=O)[C@H](CCCCN)NC(=O)[C@@H](N)CC(C)C)C(=O)N[C@@H](CCCCN)C(=O)N[C@@H](CCCCN)C(=O)N[C@@H](CC(C)C)C(=O)N[C@@H](CCCNC(=N)N)C(=O)N[C@@H](CCCCN)C(N)=O	MTT	24 h	100
N.N.[Cl][Pt][Cl]	–	–	1.2
CC(C)[C@H](NC(=O)[C@H](Cc1c[nH]cn1)NC(=O)[C@H](Cc1c[nH]c2ccccc12)NC(=O)[C@H](Cc1c[nH]cn1)NC(=O)[C@H](C)NC(=O)[C@H](CCCCN)NC(=O)[C@H](Cc1c[nH]c2ccccc12)NC(=O)[C@H](Cc1c[nH]c2ccccc12)NC(=O)[C@H](CCCNC(=N)N)NC(=O)[C@H](Cc1c[nH]c2ccccc12)NC(=O)[C@H](CCCNC(=N)N)NC(=O)[C@@H](N)CCCNC(=N)N)C(=O)N[C@@H](Cc1c[nH]c2ccccc12)C(N)=O	MTT	24 h	240
O=C1c2ccccc2-c2c3c(cc4ccnc1c24)OCO3	MTT	75 h	19.8
CC(C)C[C@H](NC(=O)[C@H](CCCCN)NC(=O)CN)C(=O)N[C@@H](C)C(=O)N[C@@H](CCCCN)C(=O)N[C@@H](CCCCN)C(=O)N[C@@H](CC(C)C)C(=O)N[C@@H](Cc1ccccc1)C(=O)N[C@@H](CCCCN)C(=O)N[C@@H](CCCCN)C(=O)N[C@@H](CC(C)C)C(=O)N[C@@H](CCCCN)C(=O)N[C@@H](Cc1ccc(O)cc1)C(N)=O	MTT	24 h	356
[C-]#[O+].[C-]#[O+].[C-]#[O+].[C-]#[O+].[C-]#[O+].[C-]#[O+].[C-]#[O+].[C-]#[O+].[C-]#[O+].[C-]#[O+].[Mn].[Mn]	MTT	48 h	20.9
